How the values were obtained:
[1] = biological target: α-syn/Cu^2+/CLR01 complex (Homo sapiens, UniProt P37840); assay: ECD top-down FT-ICR MS of the α-syn/Cu2+/CLR01 complex; format: binding
Outline: (§1)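 ESI on a 15T FT-ICR instrument: spray 1–2 kV, capillary exit 100 V, deflector plate 200 V, funnel 90 V, skimmer 50 V. Complex ions isolated with a 5–20 m/z notch, then fragmented by ECD (bias 1 V, pulse 10–50 ms). Product spectra deconvoluted with S/N limit 2. c- and z-ions assigned at 5 ppm error, with ligand and metals as unlocalized modifications.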

α-syn/ Cu^2+ complex = α-syn/ Cu^2+ complex (Homo sapiens, UniProt P37840); assay: IM-MS of the α-syn/Cu2+ complex with and without CLR01; details: 9+ charge state
Outline: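 Copper-bound α-syn in 20 mM ammonium acetate, analysed with test compound at 1:3 molar ratio and without it. Mobility measured by quadrupole-IM-TOF: spray 1–2 kV, sampling cone 10–20 V, source offset 20 V. Data for each charge state extracted over the [M+nH]ⁿ⁺ peak.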

α-syn [2] = biological target: T1, α-syn (Homo sapiens, UniProt P37840); assay: Native MS of α-syn/Cu2+/CLR01 solution, 1:1:3 molar ratio; format: binding
Outline: (§2)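 Protein at 10–30 μM in 20 mM ammonium acetate, with ligand added to 10–50 μM. Electrosprayed at 1–2 kV on a 15T FT-ICR (capillary exit 100 V, deflector 200 V, funnel 90 V, skimmer 50 V). Spectra deconvolved. Percent binding calculated from intensities of unbound and ligand-bound peaks.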

[3] = biological target: α-syn/Mn^2+/CLR01 complex (Homo sapiens, UniProt P37840); assay: ECD top-down FT-ICR MS of the α-syn/Mn2+/CLR01 complex; format: binding
Outline: as §1

α-syn [4] = biological target: T1, α-syn; assay: IM-MS of α-syn with Mn2+ and CLR01
Outline: (§3)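 IM-MS on a quadrupole-IM-time-of-flight instrument: spray 1–2 kV, sampling cone 10–20 V, source offset 20 V. Spectra taken over the full m/z range, with each charge state extracted over its [M+nH]ⁿ⁺ peak. Ligand at 5x molar concentration for wild-type protein; metal-bound protein with ligand at a 1:3 molar ratio.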

α-syn [5] = biological target: T1, α-syn; assay: Native MS of α-syn/Mn2+/CLR01 solution, 1:5:3 molar ratio; format: binding
Outline: as §2

A30P α-syn [6] = biological target: T2, A30P α-syn (Homo sapiens, UniProt P37840, A30P); assay: IM-MS of A30P α-syn/CLR01 complexes; details: 8+ and 9+ charge states
Outline: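 WT and A30P α-syn (10–30 μM) in 20 mM ammonium acetate, with test compound at 5x molar excess. Read on a quadrupole-IM-TOF instrument: spray 1–2 kV, sampling cone 10–20 V, source offset 20 V. IM spectra taken over the full m/z range. Per-charge-state data extracted over the [M+nH]ⁿ⁺ peak.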

wildtype α-syn = wildtype α-syn (Homo sapiens, UniProt P37840); assay: ECD top-down FT-ICR MS, binding site location on WT α-syn; details: 13+ charge state, α-syn bound with 2 CLR01 molecules
Outline: (§4)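 Protein (10–30 μM) in 20 mM ammonium acetate with test compound at 10–50 μM. Native ESI on a 15T FT-ICR: spray 1–2 kV, capillary exit 100 V, deflector 200 V, funnel 90 V, skimmer 50 V. Complexes isolated with 5–20 m/z notch, then ECD (bias 1 V, pulse 10–50 ms). Fragments deconvoluted at S/N 2. c/z ions assigned at 5 ppm error, with ligand as unlocalized modification.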

phosphorylated α-syn = phosphorylated α-syn (Homo sapiens, UniProt P37840); assay: IM-MS of phosphorylated α-syn with CLR01; details: 9+ charge state
Outline: (§5)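 Acetylated (made as previously described) or phosphorylated α-syn in 20 mM ammonium acetate, mixed 1:1 molar with test compound. Ion mobility–MS run on a quadrupole-IM-TOF: spray 1–2 kV, sampling cone 10–20 V, source offset 20 V. Mobiligrams extracted per charge state over the [M+nH]ⁿ⁺ peak.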

A30P α-syn [7] = biological target: T2, A30P α-syn; assay: Native MS of A30P α-syn with CLR01; format: binding; details: native solution conditions
Outline: as §2

WT α-syn [8] = biological target: T3, WT α-syn (Homo sapiens, UniProt P37840); assay: Native MS of WT α-syn with CLR01; format: binding
Outline: as §2

tau protein = details: IM-MS; cited from earlier work
acetylated α-syn = acetylated α-syn (Homo sapiens, UniProt P37840); assay: IM-MS of acetylated α-syn with CLR01; details: 9+ charge state
Outline: as §5

A30P α-syn [9] = biological target: T2, A30P α-syn; assay: ECD top-down FT-ICR MS, binding site location on A30P α-syn; details: A30P α-syn with 2 CLR01 molecules bound
Outline: as §4

[10] = biological target: wild type α-syn, acetylated α-syn, and phosphorylated α-syn (Homo sapiens, UniProt P37840); assay: Native MS of equimolar proteoform mixture with equimolar CLR01; format: binding; details: equimolar ratio of CLR01
Outline: as §2

WT α-syn [11] = biological target: T3, WT α-syn; assay: IM-MS of WT α-syn with CLR01
Outline: as §3

α-syn [12] = biological target: T1, α-syn; details: IM-MS; cited from earlier work

[Cu+2] [Cu^2+]
Cu2+ binding location [1]: N-terminus | ion mobiligram of Cu2+ bound α-syn versus WT form (α-syn/ Cu^2+ complex; no CLR01): early arriving ensembles significantly more abundant | α-syn bound by Cu2+ (α-syn [2]; 0 CLR01 molecules bound): 65% | number of copper binding events (α-syn [2]; 1:1:3 α-syn:Cu2+:CLR01): 1

[Mn+2] [Mn^2+]
Mn2+ binding location [3]: acidic C-terminal region | structural effect of Mn2+ binding (α-syn [4]; Mn2+ alone): only slightly compacts | number of Mn2+ binding events observed (α-syn [5]; 1:5:3 α-syn:Mn2+:CLR01): up to 5 | α-syn bound by Mn2+ (α-syn [5]; CLR01 not bound to the protein): 86%

CLR01
change of ion mobiligram on CLR01 binding (A30P α-syn [6]): early arriving ensembles increase in abundance | binding location of the second CLR01 molecule (wildtype α-syn): K12 with a secondary binding location at K21 | change of ion mobiligram on CLR01 binding (phosphorylated α-syn): further increase in abundance of the early arriving ensembles | number of CLR01 binding events observed (A30P α-syn [7]): up to 5 | total CLR01 bound to the protein (A30P α-syn [7]): 74% | change of ion mobiligram on CLR01 binding (α-syn/ Cu^2+ complex; α-syn/Cu2+ complex): further increases the abundance of the early arriving conformers | CLR01 in solution bound to the protein (WT α-syn [8]; CLR01 at 5x molar concentration): 63% | number of CLR01 binding events observed (WT α-syn [8]; CLR01 at 5x molar concentration, deconvolved mass spectrum): up to 5 | Kd values for the fourth and fifth binding sites (WT α-syn [8]; WT α-syn titrated with CLR01, thought to bind nonspecifically): did not converge well | structural effect of binding on tau protein (tau protein): compacts the structure of tau protein | structural effect when CLR01 and Mn2+ both bind (α-syn [4]; CLR01 and Mn2+ bound): the structure of α-syn is compacted | change of ion mobiligram on CLR01 binding (acetylated α-syn): increase in the abundance of early arriving ensembles | number of CLR01 binding events observed (α-syn [5]; 1:5:3 α-syn:Mn2+:CLR01): ≤ 4 | α-syn bound by Mn2+ (α-syn [5]; 1 CLR01 molecule bound): 89% | α-syn bound by Mn2+ (α-syn [5]; 2 CLR01 molecules bound): 92% | CLR01 binding location (A30P α-syn [9]): K10 and K12 with a possible additional site of binding at K21 | number of CLR01 molecules that bind each proteoform [10]: up to 2 | number of CLR01 molecules bound simultaneously with Cu2+ (α-syn [2]; 1:1:3 α-syn:Cu2+:CLR01): Up to 3 | α-syn bound by Cu2+ (α-syn [2]; 3 CLR01 molecules bound): 57% | change of ion mobiligram on CLR01 binding (WT α-syn [11]; 9+ charge state, 1 CLR01 molecule bound): increase in abundance of the early arriving ensemble | change of ion mobiligram on CLR01 binding (WT α-syn [11]; higher charge states such as 12+): do not show significant shifts

epigallocatechin-3-gallate [EGCG]
structural effect of binding on α-syn (α-syn [12]): promotes compaction of α-syn structure
